In ChEMBL document CHEMBL4689842, “EUbOPEN Chemogenomics Library wave 1” (2021):
Values joined by “and” are separate entries in the source; they are usually repeats but may differ in a detail not shown here. Equal values may be shown once.

Test system: HEK-293T
Assay: Multiplex assay against HEK293T;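 on Population Tubulin-Different-Phenotype (%): share of the cells with healthy nuclei that show this phenotype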
Format: toxicity, cell-based
Settings: human
How it was run: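 At seeding, live cells were stained with Hoechst33342, BioTracker Green Microtubule Cytoskeleton Dye, MitoTracker Red and Annexin V Alexa Fluor 680. After compound addition they were imaged on a CQ1 microscope at 37°C and 5% CO2, and CellPathfinder machine-learning gating sorted them into Hoechst high-intensity objects or normal cells, with normal cells further split into healthy, pyknosed or fragmented nuclei and pyknosed cells into mitotic or apoptotic. Tubulin, mitochondrial-mass and membrane-permeability phenotypes are given as per cents of cells with healthy nuclei.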

[1] = 12 h, 1 µM, compound concentration 1 uM, replicate 1
[2] = 12 h, 1 µM, compound concentration 1 uM, replicate 2
[3] = 12 h, 10 µM, compound concentration 10 uM, replicate 1
[4] = 12 h, 10 µM, compound concentration 10 uM, replicate 2
[5] = 24 h, 1 µM, compound concentration 1 uM, replicate 1
[6] = 24 h, 1 µM, compound concentration 1 uM, replicate 2
[7] = 24 h, 10 µM, compound concentration 10 uM, replicate 1
[8] = 24 h, 10 µM, compound concentration 10 uM, replicate 2
[9] = 48 h, 1 µM, compound concentration 1 uM, replicate 1
[10] = 48 h, 1 µM, compound concentration 1 uM, replicate 2
[11] = 48 h, 10 µM, compound concentration 10 uM, replicate 1
[12] = 48 h, 10 µM, compound concentration 10 uM, replicate 2

CCc1ccc(OCc2ccccc2C(=O)Nc2ccc3nc(C)cc(N)c3c2)cc1.Cl
Population Apoptotic (%) [1]: 84%
Population Fragmented Nuclei (%) [1]: 28%
Population Healthy Nuclei (%) [1]: 7%
Population Hoechst High Intensity Objects (%) [1]: 18%
Population Membrane Permeable-Phenotype (%) [1]: 33%
Population Mitochondria Different-Phenotype (%) [1]: 100%
Population Mitotic Cells (%) [1]: 15%
Population Normal (%) [1]: 81%
Population Pyknosed Nuclei (%) [1]: 64%
Population Tubulin-Different-Phenotype (%) [1]: 66%
Total Cell Count [1]: 156
Population Apoptotic (%) [2]: 73%
Population Fragmented Nuclei (%) [2]: 8%
Population Healthy Nuclei (%) [2]: 12%
Population Hoechst High Intensity Objects (%) [2]: 14%
Population Membrane Permeable-Phenotype (%) [2]: 0%
Population Mitochondria Different-Phenotype (%) [2]: 93%
Population Mitotic Cells (%) [2]: 26%
Population Normal (%) [2]: 85%
Population Pyknosed Nuclei (%) [2]: 79%
Population Tubulin-Different-Phenotype (%) [2]: 73%
Total Cell Count [2]: 146
Population Apoptotic (%) [3]: 50%
Population Fragmented Nuclei (%) [3]: 19%
Population Healthy Nuclei (%) [3]: 0%
Population Hoechst High Intensity Objects (%) [3]: 24%
Population Membrane Permeable-Phenotype (%) [3]: 0%
Population Mitochondria Different-Phenotype (%) [3]: 0%
Population Mitotic Cells (%) [3]: 50%
Population Normal (%) [3]: 75%
Population Pyknosed Nuclei (%) [3]: 80%
Population Tubulin-Different-Phenotype (%) [3]: 0%
Total Cell Count [3]: 144
Population Apoptotic (%) [4]: 62%
Population Fragmented Nuclei (%) [4]: 18%
Population Healthy Nuclei (%) [4]: 30%
Population Hoechst High Intensity Objects (%) [4]: 35%
Population Membrane Permeable-Phenotype (%) [4]: 11%
Population Mitochondria Different-Phenotype (%) [4]: 8%
Population Mitotic Cells (%) [4]: 37%
Population Normal (%) [4]: 64%
Population Pyknosed Nuclei (%) [4]: 51%
Population Tubulin-Different-Phenotype (%) [4]: 41%
Total Cell Count [4]: 175
Population Apoptotic (%) [5]: 85%
Population Fragmented Nuclei (%) [5]: 18%
Population Hoechst High Intensity Objects (%) [5]: 19%
Population Mitochondria Different-Phenotype (%) [5]: 90%
Population Mitotic Cells (%) [5]: 14%
Population Normal (%) [5]: 80%
Population Pyknosed Nuclei (%) [5]: 72%
Population Tubulin-Different-Phenotype (%) [5]: 81%
Total Cell Count [5]: 152
Population Apoptotic (%) [6]: 80%
Population Fragmented Nuclei (%) [6]: 10%
Population Healthy Nuclei (%) [6]: 9%
Population Hoechst High Intensity Objects (%) [6]: 15%
Population Membrane Permeable-Phenotype (%) [6]: 0%
Population Mitochondria Different-Phenotype (%) [6]: 100%
Population Mitotic Cells (%) [6]: 20%
Population Normal (%) [6]: 84%
Population Pyknosed Nuclei (%) [6]: 79%
Population Tubulin-Different-Phenotype (%) [6]: 100%
Total Cell Count [6]: 141
Population Apoptotic (%) [7]: 44%
Population Fragmented Nuclei (%) [7]: 20%
Population Healthy Nuclei (%) [7]: 0%
Population Hoechst High Intensity Objects (%) [7]: 22%
Population Membrane Permeable-Phenotype (%) [7]: 0%
Population Mitochondria Different-Phenotype (%) [7]: 100%
Population Mitotic Cells (%) [7]: 55%
Population Normal (%) [7]: 77%
Population Pyknosed Nuclei (%) [7]: 79%
Total Cell Count [7]: 135
Population Apoptotic (%) [8]: 42%
Population Fragmented Nuclei (%) [8]: 28%
Population Healthy Nuclei (%) [8]: 21%
Population Hoechst High Intensity Objects (%) [8]: 26%
Population Membrane Permeable-Phenotype (%) [8]: 18%
Population Mitochondria Different-Phenotype (%) [8]: 18%
Population Mitotic Cells (%) [8]: 57%
Population Normal (%) [8]: 73%
Population Pyknosed Nuclei (%) [8]: 50%
Population Tubulin-Different-Phenotype (%) [8]: 100%
Total Cell Count [8]: 103
Population Apoptotic (%) [9]: 85%
Population Fragmented Nuclei (%) [9]: 26%
Population Healthy Nuclei (%) [9]: 2%
Population Hoechst High Intensity Objects (%) [9]: 22%
Population Mitochondria Different-Phenotype (%) [9]: 66%
Population Mitotic Cells (%) [9]: 14%
Population Normal (%) [9]: 77%
Population Pyknosed Nuclei (%) [9]: 70%
Population Tubulin-Different-Phenotype (%) [9]: 66%
Total Cell Count [9]: 155
Population Apoptotic (%) [10]: 92%
Population Fragmented Nuclei (%) [10]: 14%
Population Healthy Nuclei (%) [10]: 11%
Population Hoechst High Intensity Objects (%) [10]: 11%
Population Membrane Permeable-Phenotype (%) [10]: 0%
Population Mitochondria Different-Phenotype (%) [10]: 84%
Population Mitotic Cells (%) [10]: 7%
Population Normal (%) [10]: 88%
Population Pyknosed Nuclei (%) [10]: 73%
Population Tubulin-Different-Phenotype (%) [10]: 84%
Total Cell Count [10]: 124
Population Apoptotic (%) [11]: 49%
Population Fragmented Nuclei (%) [11]: 20%
Population Healthy Nuclei (%) [11]: 0%
Population Hoechst High Intensity Objects (%) [11]: 22%
Population Membrane Permeable-Phenotype (%) [11]: 0%
Population Mitochondria Different-Phenotype (%) [11]: 0%
Population Mitotic Cells (%) [11]: 50%
Population Normal (%) [11]: 77%
Population Pyknosed Nuclei (%) [11]: 79%
Population Tubulin-Different-Phenotype (%) [11]: 0%
Total Cell Count [11]: 132
Population Apoptotic (%) [12]: 33%
Population Fragmented Nuclei (%) [12]: 31%
Population Healthy Nuclei (%) [12]: 50%
Population Hoechst High Intensity Objects (%) [12]: 40%
Population Membrane Permeable-Phenotype (%) [12]: 13%
Population Mitochondria Different-Phenotype (%) [12]: 28%
Population Mitotic Cells (%) [12]: 66%
Population Normal (%) [12]: 59%
Population Pyknosed Nuclei (%) [12]: 17%
Population Tubulin-Different-Phenotype (%) [12]: 64%
Total Cell Count [12]: 176

C[C@]1(O)C[C@@H](c2nc(-c3ccc4ccc(-c5ccccc5)nc4c3)c3c(N)nccn32)C1 [LINSITINIB]
Population Apoptotic (%) [1]: 31% and 29%
Population Fragmented Nuclei (%) [1]: 19% and 26%
Population Healthy Nuclei (%) [1]: 45% and 44%
Population Hoechst High Intensity Objects (%) [1]: 33% and 19%
Population Membrane Permeable-Phenotype (%) [1]: 11% and 4%
Population Mitochondria Different-Phenotype (%) [1]: 17% and 6%
Population Mitotic Cells (%) [1]: 68% and 70%
Population Normal (%) [1]: 66% and 80%
Population Pyknosed Nuclei (%) [1]: 35% and 28%
Total Cell Count [1]: 588 and 493
Population Apoptotic (%) [2]: 18% and 11%
Population Fragmented Nuclei (%) [2]: 4% and 8%
Population Healthy Nuclei (%) [2]: 83% and 86%
Population Hoechst High Intensity Objects (%) [2]: 14% and 5%
Population Membrane Permeable-Phenotype (%) [2]: 5% and 1%
Population Mitotic Cells (%) [2]: 81% and 88%
Population Normal (%) [2]: 85% and 94%
Population Pyknosed Nuclei (%) [2]: 11% and 4%
Total Cell Count [2]: 891 and 1486
Population Apoptotic (%) [5]: 31% and 26%
Population Fragmented Nuclei (%) [5]: 22% and 26%
Population Healthy Nuclei (%) [5]: 53% and 56%
Population Hoechst High Intensity Objects (%) [5]: 27% and 13%
Population Membrane Permeable-Phenotype (%) [5]: 7% and 5%
Population Mitochondria Different-Phenotype (%) [5]: 29% and 10%
Population Mitotic Cells (%) [5]: 68% and 73%
Population Normal (%) [5]: 72% and 86%
Population Pyknosed Nuclei (%) [5]: 23% and 16%
Total Cell Count [5]: 525 and 479
Population Fragmented Nuclei (%) [6]: 10%
Population Healthy Nuclei (%) [6]: 82% and 71%
Population Hoechst High Intensity Objects (%) [6]: 18% and 6%
Population Membrane Permeable-Phenotype (%) [6]: 8% and 4%
Population Mitotic Cells (%) [6]: 80% and 93%
Population Normal (%) [6]: 81% and 93%
Population Pyknosed Nuclei (%) [6]: 6% and 2%
Total Cell Count [6]: 1000 and 2217

Cc1cc(C)c(-n2ccn3nc(-c4cccnc4)cc23)cc1NC(=O)c1cc(C#N)cc(S(F)(F)(F)(F)F)c1 [BAY-826]
Population Apoptotic (%) [1]: 30%
Population Fragmented Nuclei (%) [1]: 14% and 17%
Population Healthy Nuclei (%) [1]: 56% and 57%
Population Hoechst High Intensity Objects (%) [1]: 14% and 13%
Population Membrane Permeable-Phenotype (%) [1]: 36% and 23%
Population Mitochondria Different-Phenotype (%) [1]: 25% and 17%
Population Mitotic Cells (%) [1]: 69%
Population Normal (%) [1]: 85% and 86%
Population Pyknosed Nuclei (%) [1]: 28% and 24%
Population Tubulin-Different-Phenotype (%) [1]: 93% and 58%
Total Cell Count [1]: 624 and 510
Population Fragmented Nuclei (%) [2]: 4% and 6%
Population Healthy Nuclei (%) [2]: 75% and 83%
Population Hoechst High Intensity Objects (%) [2]: 3%
Population Membrane Permeable-Phenotype (%) [2]: 34% and 17%
Population Mitochondria Different-Phenotype (%) [2]: 32% and 19%
Population Mitotic Cells (%) [2]: 79% and 93%
Population Normal (%) [2]: 96%
Population Pyknosed Nuclei (%) [2]: 20% and 9%
Population Tubulin-Different-Phenotype (%) [2]: 98% and 82%
Total Cell Count [2]: 1184 and 1372
Population Apoptotic (%) [5]: 35% and 25%
Population Fragmented Nuclei (%) [5]: 12% and 11%
Population Healthy Nuclei (%) [5]: 66% and 76%
Population Hoechst High Intensity Objects (%) [5]: 12% and 7%
Population Membrane Permeable-Phenotype (%) [5]: 33% and 20%
Population Mitochondria Different-Phenotype (%) [5]: 28% and 16%
Population Mitotic Cells (%) [5]: 64% and 75%
Population Normal (%) [5]: 87% and 92%
Population Pyknosed Nuclei (%) [5]: 20% and 12%
Population Tubulin-Different-Phenotype (%) [5]: 95% and 76%
Total Cell Count [5]: 622 and 545
Population Apoptotic (%) [6]: 9% and 14%
Population Healthy Nuclei (%) [6]: 78% and 68%
Population Hoechst High Intensity Objects (%) [6]: 4%
Population Membrane Permeable-Phenotype (%) [6]: 22% and 17%
Population Mitotic Cells (%) [6]: 90% and 85%
Population Normal (%) [6]: 95%
Population Tubulin-Different-Phenotype (%) [6]: 87%
Total Cell Count [6]: 2013 and 1166
